Source: PubChem BioAssay
An excerpt weighted towards active compounds, which were near 2.4% of everything screened.
dFosB activator: activators of mouse delta FosB homodimer; activation, % at 25 µM; purified delta FosB, TAMRA-CDK5 oligo fluorescence polarization; percent of positive-control signal above neutral wells; P13346; actives 0.99% (n = 340,000);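 active = mean activation above about 17%, with every replicate also reaching it, limit read from the data, passing the limit was not always enough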
Target sequence (P13346 whole entry, looked up): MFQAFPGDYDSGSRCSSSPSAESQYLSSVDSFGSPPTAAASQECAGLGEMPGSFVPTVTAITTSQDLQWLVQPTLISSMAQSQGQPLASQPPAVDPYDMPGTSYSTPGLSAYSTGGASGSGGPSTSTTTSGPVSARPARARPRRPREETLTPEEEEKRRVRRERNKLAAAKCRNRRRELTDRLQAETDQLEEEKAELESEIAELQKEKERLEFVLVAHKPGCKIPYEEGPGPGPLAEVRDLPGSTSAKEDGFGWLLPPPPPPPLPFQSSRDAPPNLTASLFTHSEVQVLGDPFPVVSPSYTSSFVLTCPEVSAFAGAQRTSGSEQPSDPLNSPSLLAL
GSIS activator: GLuc luminescence reporter in INS-1E cells, primary screen for activators of glucose-dependent secretion of insulin | INS-1E GLuc reporter insulin secretion, 2-3 h | actives 0.61% (n = 370,000) | activation, % at 16.6 µM;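 active = lowest replicate activation of at least 40%, so every replicate reaches that level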
miR122 inh: inhibitors of miR-122 in Huh7 cells. activation (reporter increase), % at 12.5 µM. Huh7 miR-122 Renilla luciferase sensor, 48 h; neutral wells = 0, positive control = 100. actives 0.3% (n = 340,000);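 active = mean replicate activation score at least 90 and every replicate individually at or above 90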;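 note: higher luciferase means less miR-122 activity so hits act as miR-122 inhibitors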
Rtt109 HAT inh: blocks Candida albicans Rtt109/Vps75 acetyltransferase activity. Q5AAJ8. purified Rtt109/Vps75, ThioGlo CoA-SH fluorescence, 4 h. inhibition, % at 34.9 µM. actives 0.16% (n = 330,000). AID 540336;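 active = inhibition of at least 50% in every replicate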
Env fusion inh: inhibitors of HIV Env-mediated cell fusion; AID 651610; HeLa-JRFL Env/CEM21 cell fusion, luciferase; inhibition, % at 12.3 µM; actives 1.1% (n = 360,000);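 active = mean replicate inhibition score of at least 50 and every replicate individually at or above 50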
Cneo AK release: Cryptococcus neoformans lysis via adenylate kinase release. lysis activity, % at 15 µM. actives 0.2% (n = 360,000). C. neoformans lysis, adenylate kinase release luminescence, 4 h; normalised: neutral wells 0, clomiphene wells 100;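 active = mean lysis activity across replicates of at least 80%, whatever share of replicates individually reach that level; inactive = mean lysis activity below 80%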
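Material: C. neoformans cells | Amount: Yeast cell density of 5 × 10^6 cells/mL | Medium: Fresh YPD growth medium | Dosing: Single dose | Times: Static 4 h at 37 °C with compound, 1 h detection | Detection: AK luminescence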
Of the large screens only hits and unclear results are named; the others gave an inactive call; [ ] = another dose, or the depositor's remark.

Cc1ccc(S(=O)(=O)N(C)C[C@H]2Oc3ccc(NC(=O)C4CCCCC4)cc3CC(=O)N([C@H](C)CO)C[C@@H]2C)cc1	none (no result: dFosB activator, Rtt109 HAT inh)
CC(C)CC(COCc1cccc(Cl)c1)N1CCN(C(=O)c2cccc(C(F)(F)F)c2)CCC1=O (stereo not given)	Env fusion inh 76
CCCCc1nn(-c2cc(Cl)ccc2OC)c2c1C(=O)CC(C)(C)C2	Env fusion inh 57.4
Cc1n[nH]c(C)c1S(=O)(=O)N(CC(=O)N1CCc2ccccc21)c1ccc(C(C)C)cc1	dFosB activator 50.1
O=[N+]([O-])c1ccc(S(=O)Cc2ccccc2)c([N+](=O)[O-])c1 (stereo not given)	GSIS activator 117 (no result: miR122 inh, Cneo AK release)
CO[C@H]1CN(C)C(=O)c2ccc(NC(=O)CC(F)(F)F)cc2OC[C@H](C)N(C(C)=O)C[C@@H]1C	none (no result: dFosB activator, miR122 inh, Rtt109 HAT inh, Env fusion inh, Cneo AK release)
Cc1ccc(NC(=S)N(CCCN2CCCC2)Cc2cccn2Cc2ccc(Cl)cc2)cc1Cl	dFosB activator 69
CO[C@H]1CN(C)C(=O)c2cc(NC(=O)NC3CCCCC3)ccc2OC[C@H](C)N(CC2CC2)C[C@@H]1C	none (no result: dFosB activator, Rtt109 HAT inh, Env fusion inh)
Cc1ccc2sc(NNC(=O)C3=COCCO3)nc2c1C	Rtt109 HAT inh 59 (no result: miR122 inh, Cneo AK release)
O=C1CC(=O)N(Cc2ccco2)C(=O)N1	none (no result: GSIS activator)
CCC(=O)N(C)C[C@H]1Oc2ncc(C3=CCCC3)cc2C(=O)N([C@@H](C)CO)C[C@H]1C	none (no result: dFosB activator, Rtt109 HAT inh)
O=C(COC(=O)/C=C/c1ccc(S(=O)(=O)N2CCOCC2)cc1)Nc1ccccc1F	none
CN1c2ccc(C3=CCCCC3)cc2[C@H]2[C@H](CCN2C(=O)C2CC2)[C@@H]1CO	Env fusion inh 98[16.7 µM] (no result: dFosB activator, GSIS activator, miR122 inh, Rtt109 HAT inh, Cneo AK release)
CN(C)CC(=O)N1[C@@H]2c3ccc(-c4ccc(F)cc4)c(=O)n3C[C@@H]2[C@@H](CO)[C@@H]1C(=O)NC1CCC1	none (no result: dFosB activator, Rtt109 HAT inh, Env fusion inh)
C[C@@H]1CCCCO[C@@H](CN(C)CC2CCCCC2)[C@@H](C)CN([C@@H](C)CO)C(=O)c2cc(NS(=O)(=O)c3ccccc3)ccc2O1	Cneo AK release 80 (no result: dFosB activator, Rtt109 HAT inh)
C=CCOc1ccc(/C=C/C(=O)OCC(=O)NC2CCCCCCC2)cc1	Env fusion inh 60
Nc1ncc(Br)cc1S(=O)(=O)NCCc1ccccc1	miR122 inh 105 (no result: GSIS activator)
Cc1cccc(NC(=O)c2ccc(S(=O)(=O)N3CC(C)OC(C)C3)cc2)n1 (stereo not given)	Env fusion inh 56
C[C@H](CO)N1C[C@H](C)[C@@H](CN(C)S(=O)(=O)c2cn(C)cn2)Oc2cc(C3=CCCCC3)ccc2S1(=O)=O	none (no result: dFosB activator, Rtt109 HAT inh, Env fusion inh)
CN(C)CCCNc1ccc(-c2cc(Nc3cccc(Cl)c3)ncn2)cn1	dFosB activator 39.4 (no result: GSIS activator)
FC(F)(F)c1cccc(NC(=S)N(CCCN2CCCC2)Cc2cccn2Cc2ccc(Cl)cc2)c1	dFosB activator 45
CO[C@H]1CN(C)C(=O)c2ccc(NS(=O)(=O)c3cn(C)cn3)cc2OC[C@@H](C)NC[C@@H]1C	none (no result: dFosB activator, miR122 inh, Rtt109 HAT inh, Env fusion inh, Cneo AK release)
CCC1(C)Cc2ccccc2-c2nc(SCC(N)=O)[nH]c(=O)c21 (stereo not given)	none
COc1ccc2c3c([nH]c2c1)[C@@H](CO)N(Cc1ccccc1)CC31CN(C)C1	none (no result: dFosB activator, miR122 inh, Rtt109 HAT inh, Env fusion inh, Cneo AK release)
Cn1cc(CN2CCCC(CNC(=O)c3ccc4c(c3)OCO4)C2)c2ccccc21 (stereo not given)	Env fusion inh 56
C[C@H](CO)N1C[C@H](C)[C@@H](CN(C)C(=O)C2CCOCC2)Oc2ncc(C#CCc3ccccc3)cc2C1=O	Cneo AK release 86 (no result: dFosB activator, miR122 inh, Rtt109 HAT inh)
CCC(=O)N(C)C[C@H]1Oc2ncc(C#CCc3ccccc3)cc2C(=O)N([C@@H](C)CO)C[C@@H]1C	none (no result: dFosB activator, Rtt109 HAT inh)
COc1ccc(C(C(=O)NC(C)(C)C)N(CCC(C)C)C(=O)CCC(=O)Nc2cc(C)on2)cc1 (stereo not given)	Env fusion inh 69
